Measured values taken from ChEMBL document CHEMBL4145466, “Design, synthesis, and biological evaluation of novel combretastatin A-4 thio derivatives as microtubule targeting agents” (Eur J Med Chem, 2018).

Columns and labels:
SK-OV-3 = experiment: Cytotoxicity against human SKOV3 cells after 48 hrs by MTT assay; assay type: functional, cell-based; settings: SK-OV-3, 48 h
Procedure, shortened: (§1)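 Cells in DMEM with 10% FBS were plated at 2 × 10^4 per well and left overnight, then treated for 48 h at 0.6–20 µM (six concentrations) from 10 mM DMSO stocks. MTT was added for 2 h, and formazan was dissolved in DMSO and read at 570 nm. Viability was expressed as % of control, with IC50 taken from dose-response curves. Results are mean ± SD of three independent experiments.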

HaCaT = experiment: Cytotoxicity against human HaCaT cells after 48 hrs by MTT assay; assay type: cell-based; procedure, shortened: as §1
MCF7 = experiment: Cytotoxicity against human MCF7 cells after 48 hrs by MTT assay; assay type: functional, cell-based; settings: MCF7, 48 h; procedure, shortened: as §1
A-431 = experiment: Cytotoxicity against human A431 cells after 48 hrs by MTT assay; assay type: functional, cell-based; settings: A-431, 48 h; procedure, shortened: as §1
HeLa = experiment: Cytotoxicity against human HeLa cells after 48 hrs by MTT assay; assay type: functional, cell-based; procedure, shortened: as §1
[1] = Cytotoxicity against human CCD39Lu cells after 48 hrs by MTT assay; assay type: cell-based; procedure, shortened: as §1
[2] = Inhibition of porcine tubulin polymerization after 1 hr by spectrophotometric analysis; parameters: species or system Sus scrofa
Procedure, shortened: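 Polymerization was started by shifting from 4 °C to 37 °C, and absorbance was followed at 37 °C for 60 min. The vehicle served as control.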

A549 = experiment: Cytotoxicity against human A549 cells after 48 hrs by MTT assay; assay type: functional, cell-based; settings: A549, 48 h
MDA-MB-231 = experiment: Cytotoxicity against human MDA-MB-231 cells after 48 hrs by MTT assay; assay type: functional, cell-based; settings: MDA-MB-231, 48 h; procedure, shortened: as §1

Compound	IC50 [2]	IC50 (SK-OV-3)	IC50 (HaCaT)	IC50 (MCF7)	IC50 (A-431)	IC50 (HeLa)	IC50 [1]	IC50 (A549)	IC50 (MDA-MB-231)
COc1cc(/C=C\c2ccccc2SC)cc(OC)c1OC	> 10 µM	14.1 µM	12.8 µM	2.35 µM	8.22 µM	11.7 µM	> 20 µM	> 20 µM	14.2 µM
COc1cc(-c2ncn(C)c2-c2cc(Br)c(SC)c(OC)c2)cc(OC)c1OC	> 10 µM	> 20 µM	> 20 µM	2.51 µM	16.6 µM	8.18 µM	6.13 µM	> 20 µM	> 20 µM
COc1cc(/C(=C\c2ccccc2SC)C(=O)O)cc(OC)c1OC	> 10 µM	> 20 µM	> 20 µM	1.84 µM	> 20 µM	> 20 µM	> 20 µM	> 20 µM	> 20 µM
COc1cc(-c2c(-c3cc(Br)c(OC)c(OC)c3)ncn2C)ccc1SC	> 10 µM	> 20 µM	> 20 µM	2.2 µM	13.6 µM	> 20 µM	19.3 µM	> 20 µM	15.5 µM
COc1cc(/C=C\c2cccc(OC)c2SC)cc(OC)c1OC	> 10 µM	14.5 µM	9.56 µM	0.65 µM	3.61 µM	6.18 µM	> 20 µM	> 20 µM	11.7 µM
COc1cc(-c2ncoc2-c2ccccc2SC)cc(OC)c1OC	0.86 µM	> 20 µM	> 20 µM	1.43 µM	> 20 µM	7.33 µM	> 20 µM	> 20 µM	> 20 µM
COc1cc(-c2ncoc2-c2cc(Br)c(SC)c(OC)c2)cc(OC)c1OC	> 10 µM	> 20 µM	16.7 µM	1.42 µM	> 20 µM	> 20 µM	> 20 µM	> 20 µM	17.9 µM
COc1ccc(-c2c(-c3cc(Br)c(OC)c(OC)c3)ncn2C)cc1SC	> 10 µM	> 20 µM	> 20 µM	5.24 µM	> 20 µM	> 20 µM	> 20 µM	> 20 µM	> 20 µM
COc1cc(-c2ncn(C)c2-c2ccccc2SC)cc(OC)c1OC	> 10 µM	> 20 µM	> 20 µM	2.29 µM	> 20 µM	> 20 µM	> 20 µM	> 20 µM	> 20 µM

Further lines, with some results ahead:

IC50 [2]	Compound	IC50 (SK-OV-3)	IC50 (HaCaT)	IC50 (MCF7)	IC50 (A-431)	IC50 (HeLa)	IC50 [1]	IC50 (A549)	IC50 (MDA-MB-231)
4.8 µM	COc1ccc(-c2ocnc2-c2cc(Br)c(OC)c(OC)c2)cc1OC	0.26 µM	10.1 µM	6.1 µM	12.3 µM	0.07 µM	> 20 µM	0.5 µM	7.83 µM
> 10 µM	COc1cc(/C(=C\c2cccc(OC)c2SC)C(=O)O)cc(OC)c1OC	> 20 µM	> 20 µM	0.95 µM	> 20 µM	> 20 µM	> 20 µM	> 20 µM	> 20 µM
1.62 µM	COc1cc(-c2ocnc2-c2cc(OC)c(OC)c(OC)c2)ccc1SC	1.48 µM	0.43 µM	0.6 µM	0.43 µM	0.645 µM	> 20 µM	> 20 µM	0.85 µM
2.97 µM	COc1ccc(-c2ocnc2-c2cc(OC)c(OC)c(OC)c2)cc1S	3.18 µM	1.28 µM	2.11 µM	1.22 µM	4.44 µM	> 20 µM	> 20 µM	2.87 µM
1.54 µM	COc1cc(-c2ocnc2-c2cc(Br)c(OC)c(OC)c2)ccc1SC	1.03 µM	0.26 µM	2.48 µM	0.41 µM	0.44 µM	> 20 µM	> 20 µM	0.76 µM
6.67 µM	COc1ccc(-c2c(-c3cc(OC)c(SC)c(OC)c3)ncn2C)cc1O	1.72 µM	0.5 µM	1.63 µM	0.43 µM	0.39 µM	> 20 µM	> 20 µM	0.39 µM
